≈ marks a conversion by molar mass, not a printed value.
Tests used:
[1] = tested on: HL-60; test: Cytotoxicity against human HL60 cells after 48 hrs by MTT assay; format: functional, cell-based; details: HL-60, 48 h
In short: (§1)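 HL-60, HeLa, colon 502713 and A-549 cells grown in RPMI with 10% FBS, streptomycin and penicillin at 37 °C, 5% CO2. Cells (2 × […]/0.1 mL well) exposed 48 h to serial compound dilutions. MTT added for the final 4 h at 37 °C. Formazan extracted in DMSO and read at 540 nm. Mean and standard deviation of triplicate assays.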

[2] = tested on: HeLa; test: Cytotoxicity against human HeLa cells after 48 hrs by MTT assay; format: functional, cell-based; in short: as §1
[3] = tested on: A549; test: Cytotoxicity against human A549 cells after 48 hrs by MTT assay; format: functional, cell-based; details: A549, 48 h; in short: as §1
[4] = Inhibition of DMBA-induced/TPA-promoted carcinogenesis in Swiss albino mouse squamous cells assessed as incidence of skin papillomas administered orally 1 week before DMBA administration and continued for 20 weeks relative to DMPA/TPA treated control; format: functional
In short: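 Female Swiss albino mice (LACCA, 6 weeks, 18-22 g), backs depilated. DMBA 100 nmol in 100 µL acetone applied topically for 2 weeks, then TPA 1.7 nmol in 100 µL acetone twice weekly for 18 weeks. Compounds given orally in water/carboxymethyl cellulose, starting 1 week before DMBA, for 20 weeks. n = 10 per group. Papilloma incidence, body weight and survival recorded.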

[5] = Cytotoxicity against human colon 502713 cells after 48 hrs by MTT assay; format: functional, cell-based; details: Homo sapiens, 502713, 48 h; in short: as §1
[6] = Inhibition of DMBA-induced/TPA-promoted carcinogenesis in Swiss albino mouse squamous cells assessed as survival rate administered orally 1 week before DMBA administration and continued for 20 weeks relative to DMPA/TPA treated control; format: functional
In short: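 Female Swiss albino mice (LACCA, 6 weeks, 18-22 g), depilated back; DMBA 100 nmol/100 µL acetone topically for 2 weeks, then TPA 1.7 nmol/100 µL acetone twice weekly for 18 weeks. Compounds given orally as suspension in water/carboxymethyl cellulose from 1 week before DMBA for 20 weeks, n = 10/group. Number of surviving animals recorded at 20 weeks.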

Structure (SMILES): CCCC(=O)O[C@@H]1CC(C)(C)C[C@H]2C3=CC[C@@H]4[C@@]5(C)CCC(=O)C(C)(C)[C@@H]5CC[C@@]4(C)[C@]3(C)CC[C@@]12C(=O)O
- IC50 [1]: 21.6 µg/mL (≈ 39.9 µM)
- IC50 [2]: 22.8 µg/mL (≈ 42.2 µM)
- IC50 [3]: 27.1 µg/mL (≈ 50.1 µM)
- inhibition (INH) [4]: 17.2%
- IC50 [5]: 25.2 µg/mL (≈ 46.6 µM)

Structure (SMILES): COC(=O)[C@@]12CC[C@]3(C)C(=CC[C@@H]4[C@@]5(C)CCC(=O)C(C)(C)[C@@H]5CC[C@]43C)[C@@H]1CC(C)(C)C[C@H]2OC(C)=O
- IC50 [1]: 37.3 µg/mL (≈ 70.8 µM)
- IC50 [2]: 36.2 µg/mL (≈ 68.7 µM)
- IC50 [3]: 36.8 µg/mL (≈ 69.9 µM)
- IC50 [5]: 34.6 µg/mL (≈ 65.7 µM)

Structure (SMILES): CC(C)C(=O)O[C@@H]1CC(C)(C)C[C@H]2C3=CC[C@@H]4[C@@]5(C)CCC(=O)C(C)(C)[C@@H]5CC[C@@]4(C)[C@]3(C)CC[C@@]12C(=O)O
- survival rate [6]: 80%
- IC50 [1]: 41.2 µg/mL (≈ 76.2 µM)
- IC50 [2]: 43.6 µg/mL (≈ 80.6 µM)
- IC50 [3]: 44.2 µg/mL (≈ 81.7 µM)
- IC50 [5]: 37.6 µg/mL (≈ 69.5 µM)

Structure (SMILES): CC(=O)O[C@H]1C(=O)[C@@]2(C)[C@H]([C@H](OC(=O)c3ccccc3)[C@]3(O)C[C@H](OC(=O)[C@H](O)[C@@H](NC(=O)c4ccccc4)c4ccccc4)C(C)=C1C3(C)C)[C@]1(OC(C)=O)CO[C@@H]1C[C@@H]2O [PACLITAXEL]
- IC50 [1]: < 2 µg/mL
- IC50 [2]: > 3 µg/mL
- IC50 [3]: < 2 µg/mL
- IC50 [5]: < 2 µg/mL

Structure (SMILES): CC1(C)C[C@@H](OC(=O)c2ccccc2)[C@]2(C(=O)O)CC[C@]3(C)C(=CC[C@@H]4[C@@]5(C)CCC(=O)C(C)(C)[C@@H]5CC[C@]43C)[C@@H]2C1
- IC50 [1]: 50.8 µg/mL (≈ 88.4 µM)
- IC50 [2]: 46.3 µg/mL (≈ 80.5 µM)
- IC50 [3]: > 100 µg/mL
- IC50 [5]: 51.2 µg/mL (≈ 89.1 µM)

Structure (SMILES): C/C=C(/C)C(=O)O[C@@H]1CC(C)(C)C[C@H]2C3=CC[C@@H]4[C@@]5(C)CCC(=O)C(C)(C)[C@@H]5CC[C@@]4(C)[C@]3(C)CC[C@@]12C(=O)O [LANTADENE A]
- IC50 [1]: 19.8 µg/mL (≈ 35.8 µM)
- IC50 [2]: 23.3 µg/mL (≈ 42.1 µM)
- IC50 [3]: 21.8 µg/mL (≈ 39.4 µM)
- inhibition (INH) [4]: 18.1%
- IC50 [5]: 21.3 µg/mL (≈ 38.5 µM)

Structure (SMILES): CCCC(=O)O[C@@H]1CC(C)(C)C[C@H]2C3=CC[C@@H]4[C@@]5(C)CCC(=O)C(C)(C)[C@@H]5CC[C@@]4(C)[C@]3(C)CC[C@@]12C(=O)OC
- survival rate [6]: 80%
- IC50 [1]: 19.3 µg/mL (≈ 34.8 µM)
- IC50 [2]: 20.1 µg/mL (≈ 36.2 µM)
- IC50 [3]: 22.4 µg/mL (≈ 40.4 µM)
- inhibition (INH) [4]: 12.4%
- IC50 [5]: 21.1 µg/mL (≈ 38 µM)

Structure (SMILES): COC(=O)[C@@]12CC[C@]3(C)C(=CC[C@@H]4[C@@]5(C)CCC(=O)C(C)(C)[C@@H]5CC[C@]43C)[C@@H]1CC(C)(C)C[C@H]2OC(=O)C(C)C
- IC50 [1]: 39.5 µg/mL (≈ 71.2 µM)
- IC50 [2]: 41.1 µg/mL (≈ 74.1 µM)
- IC50 [3]: 42.2 µg/mL (≈ 76.1 µM)
- IC50 [5]: 38.1 µg/mL (≈ 68.7 µM)

Structure (SMILES): COC(=O)[C@@]12CC[C@]3(C)C(=CC[C@@H]4[C@@]5(C)CCC(=O)C(C)(C)[C@@H]5CC[C@]43C)[C@@H]1CC(C)(C)C[C@H]2O
- IC50 [1]: 70.6 µg/mL (≈ 146 µM)
- IC50 [2]: > 100 µg/mL
- IC50 [3]: 84.2 µg/mL (≈ 174 µM)
- IC50 [5]: 72.4 µg/mL (≈ 149 µM)

Structure (SMILES): CC(=O)O[C@@H]1CC(C)(C)C[C@H]2C3=CC[C@@H]4[C@@]5(C)CCC(=O)C(C)(C)[C@@H]5CC[C@@]4(C)[C@]3(C)CC[C@@]12C(=O)O
- IC50 [1]: 38.5 µg/mL (≈ 75.1 µM)
- IC50 [2]: 37.3 µg/mL (≈ 72.7 µM)
- IC50 [3]: 36.8 µg/mL (≈ 71.8 µM)
- IC50 [5]: 34.4 µg/mL (≈ 67.1 µM)

Structure (SMILES): CCC(=O)O[C@@H]1CC(C)(C)C[C@H]2C3=CC[C@@H]4[C@@]5(C)CCC(=O)C(C)(C)[C@@H]5CC[C@@]4(C)[C@]3(C)CC[C@@]12C(=O)O
- survival rate [6]: 80%
- IC50 [1]: 26.4 µg/mL (≈ 50.1 µM)
- IC50 [2]: 28.6 µg/mL (≈ 54.3 µM)
- IC50 [3]: 29.6 µg/mL (≈ 56.2 µM)
- inhibition (INH) [4]: 19.6%
- IC50 [5]: 25.4 µg/mL (≈ 48.2 µM)

Structure (SMILES): CC1(C)C[C@@H](O)[C@]2(C(=O)O)CC[C@]3(C)C(=CC[C@@H]4[C@@]5(C)CCC(=O)C(C)(C)[C@@H]5CC[C@]43C)[C@@H]2C1
- IC50 [1]: < 100 µg/mL
- IC50 [2]: > 100 µg/mL
- IC50 [3]: > 100 µg/mL
- IC50 [5]: > 100 µg/mL

Structure (SMILES): CCC(=O)O[C@@H]1CC(C)(C)C[C@H]2C3=CC[C@@H]4[C@@]5(C)CCC(=O)C(C)(C)[C@@H]5CC[C@@]4(C)[C@]3(C)CC[C@@]12C(=O)OC
- survival rate [6]: 80%
- IC50 [1]: 24.2 µg/mL (≈ 44.7 µM)
- IC50 [2]: 26.4 µg/mL (≈ 48.8 µM)
- IC50 [3]: 28.4 µg/mL (≈ 52.5 µM)
- inhibition (INH) [4]: 17.9%
- IC50 [5]: 22.4 µg/mL (≈ 41.4 µM)

Structure (SMILES): COC(=O)[C@@]12CC[C@]3(C)C(=CC[C@@H]4[C@@]5(C)CCC(=O)C(C)(C)[C@@H]5CC[C@]43C)[C@@H]1CC(C)(C)C[C@H]2OC(=O)c1ccccc1
- IC50 [1]: 48 µg/mL (≈ 81.5 µM)
- IC50 [2]: 50.7 µg/mL (≈ 86.1 µM)
- IC50 [3]: > 100 µg/mL
- IC50 [5]: > 100 µg/mL
